# Assay results from ChEMBL document CHEMBL5058577, “EUbOPEN Chemogenomics Library 2 (Multiplex)” (2022).
# Test system: HEK-293T
# Test: Multiplex assay against HEK293T
# Type: toxicity, cell-based
# Conditions: human
# Procedure, shortened: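 Tubulin, mitochondrial-mass and membrane-permeability phenotypes are per cents of healthy-nucleus cells. Cells were gated by CellPathfinder machine learning into Hoechst high-intensity objects or normal cells, normal cells into healthy, pyknosed or fragmented nuclei, and pyknosed cells into mitotic or apoptotic. Before that, live cells stained at seeding with Hoechst33342, BioTracker Green Microtubule Cytoskeleton Dye, MitoTracker Red and Annexin V Alexa Fluor 680 were imaged on a CQ1 microscope at 37°C and 5% CO2 after compound addition.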
# [1] = 12 h, 1 µM, compound concentration 1 uM, replicate 1
# [2] = 12 h, 1 µM, compound concentration 1 uM, replicate 2
# [3] = 12 h, 10 µM, compound concentration 10 uM, replicate 1
# [4] = 12 h, 10 µM, compound concentration 10 uM, replicate 2
# [5] = 24 h, 1 µM, compound concentration 1 uM, replicate 1
# [6] = 24 h, 1 µM, compound concentration 1 uM, replicate 2
# [7] = 24 h, 10 µM, compound concentration 10 uM, replicate 1
# [8] = 24 h, 10 µM, compound concentration 10 uM, replicate 2
# [9] = 48 h, 1 µM, compound concentration 1 uM, replicate 1
# [10] = 48 h, 1 µM, compound concentration 1 uM, replicate 2
# [11] = 48 h, 10 µM, compound concentration 10 uM, replicate 1
# [12] = 48 h, 10 µM, compound concentration 10 uM, replicate 2
smiles,measurement,setting,value
Cc1c(CC(=O)O)c2cccnc2n1Cc1ccc(S(C)(=O)=O)cc1C(F)(F)F [FEVIPIPRANT],Population Apoptotic (%),[1],27%
same,Population Fragmented Nuclei (%),[1],6%
same,Population Healthy Nuclei (%),[1],83%
same,Population Hoechst High Intensity Objects (%),[1],5%
same,Population Membrane Permeable-Phenotype (%),[1],0%
same,Population Mitochondria Different-Phenotype (%),[1],32%
same,Population Mitotic Cells (%),[1],72%
same,Population Normal (%),[1],94%
same,Population Pyknosed Nuclei (%),[1],9%
same,Population Tubulin-Different-Phenotype (%),[1],22%
same,Total Cell Count,[1],471
same,Population Apoptotic (%),[2],41%
same,Population Fragmented Nuclei (%),[2],7%
same,Population Healthy Nuclei (%),[2],79%
same,Population Hoechst High Intensity Objects (%),[2],7%
same,Population Mitochondria Different-Phenotype (%),[2],52%
same,Population Mitotic Cells (%),[2],58%
same,Population Normal (%),[2],92%
same,Population Pyknosed Nuclei (%),[2],12%
same,Population Tubulin-Different-Phenotype (%),[2],16%
same,Total Cell Count,[2],370
same,Population Apoptotic (%),[3],33%
same,Population Fragmented Nuclei (%),[3],5%
same,Population Healthy Nuclei (%),[3],80%
same,Population Hoechst High Intensity Objects (%),[3],6%
same,Population Membrane Permeable-Phenotype (%),[3],0%
same,Population Mitochondria Different-Phenotype (%),[3],46%
same,Population Mitotic Cells (%),[3],66%
same,Population Normal (%),[3],93%
same,Population Pyknosed Nuclei (%),[3],13%
same,Population Tubulin-Different-Phenotype (%),[3],29%
same,Total Cell Count,[3],417
same,Population Apoptotic (%),[4],52%
same,Population Fragmented Nuclei (%),[4],11%
same,Population Healthy Nuclei (%),[4],75%
same,Population Hoechst High Intensity Objects (%),[4],10%
same,Population Mitochondria Different-Phenotype (%),[4],66%
same,Population Mitotic Cells (%),[4],47%
same,Population Normal (%),[4],89%
same,Population Pyknosed Nuclei (%),[4],12%
same,Population Tubulin-Different-Phenotype (%),[4],32%
same,Total Cell Count,[4],303
same,Population Apoptotic (%),[5],22%
same,Population Fragmented Nuclei (%),[5],8%
same,Population Healthy Nuclei (%),[5],81%
same,Population Hoechst High Intensity Objects (%),[5],3%
same,Population Membrane Permeable-Phenotype (%),[5],1%
same,Population Mitochondria Different-Phenotype (%),[5],18%
same,Population Mitotic Cells (%),[5],77%
same,Population Normal (%),[5],96%
same,Population Pyknosed Nuclei (%),[5],10%
same,Population Tubulin-Different-Phenotype (%),[5],18%
same,Total Cell Count,[5],637
same,Population Apoptotic (%),[6],43%
same,Population Fragmented Nuclei (%),[6],7%
same,Population Healthy Nuclei (%),[6],82%
same,Population Hoechst High Intensity Objects (%),[6],4%
same,Population Membrane Permeable-Phenotype (%),[6],0%
same,Population Mitochondria Different-Phenotype (%),[6],37%
same,Population Mitotic Cells (%),[6],56%
same,Population Normal (%),[6],95%
same,Population Tubulin-Different-Phenotype (%),[6],14%
same,Total Cell Count,[6],457
same,Population Apoptotic (%),[7],33%
same,Population Fragmented Nuclei (%),[7],8%
same,Population Healthy Nuclei (%),[7],80%
same,Population Hoechst High Intensity Objects (%),[7],5%
same,Population Membrane Permeable-Phenotype (%),[7],0%
same,Population Mitochondria Different-Phenotype (%),[7],31%
same,Population Mitotic Cells (%),[7],66%
same,Population Normal (%),[7],94%
same,Population Pyknosed Nuclei (%),[7],10%
same,Population Tubulin-Different-Phenotype (%),[7],20%
same,Total Cell Count,[7],499
same,Population Apoptotic (%),[8],50%
same,Population Fragmented Nuclei (%),[8],9%
same,Population Healthy Nuclei (%),[8],81%
same,Population Hoechst High Intensity Objects (%),[8],11%
same,Population Mitochondria Different-Phenotype (%),[8],44%
same,Population Mitotic Cells (%),[8],50%
same,Population Normal (%),[8],88%
same,Population Pyknosed Nuclei (%),[8],8%
same,Total Cell Count,[8],334
same,Population Apoptotic (%),[9],16%
same,Population Fragmented Nuclei (%),[9],13%
same,Population Healthy Nuclei (%),[9],79%
same,Population Hoechst High Intensity Objects (%),[9],1%
same,Population Membrane Permeable-Phenotype (%),[9],2%
same,Population Mitochondria Different-Phenotype (%),[9],12%
same,Population Mitotic Cells (%),[9],83%
same,Population Normal (%),[9],98%
same,Population Pyknosed Nuclei (%),[9],7%
same,Population Tubulin-Different-Phenotype (%),[9],12%
same,Total Cell Count,[9],1065
same,Population Apoptotic (%),[10],20%
same,Population Fragmented Nuclei (%),[10],11%
same,Population Healthy Nuclei (%),[10],82%
same,Population Hoechst High Intensity Objects (%),[10],2%
same,Population Membrane Permeable-Phenotype (%),[10],0%
same,Population Mitochondria Different-Phenotype (%),[10],16%
same,Population Mitotic Cells (%),[10],79%
same,Population Normal (%),[10],97%
same,Population Pyknosed Nuclei (%),[10],6%
same,Population Tubulin-Different-Phenotype (%),[10],10%
same,Total Cell Count,[10],713
same,Population Apoptotic (%),[11],29%
same,Population Fragmented Nuclei (%),[11],14%
same,Population Healthy Nuclei (%),[11],78%
same,Population Hoechst High Intensity Objects (%),[11],4%
same,Population Membrane Permeable-Phenotype (%),[11],0%
same,Population Mitochondria Different-Phenotype (%),[11],24%
same,Population Mitotic Cells (%),[11],70%
same,Population Normal (%),[11],95%
same,Population Pyknosed Nuclei (%),[11],7%
same,Population Tubulin-Different-Phenotype (%),[11],14%
same,Total Cell Count,[11],794
same,Population Apoptotic (%),[12],45%
same,Population Healthy Nuclei (%),[12],77%
same,Population Hoechst High Intensity Objects (%),[12],7%
same,Population Membrane Permeable-Phenotype (%),[12],1%
same,Population Mitochondria Different-Phenotype (%),[12],22%
same,Population Mitotic Cells (%),[12],55%
same,Population Normal (%),[12],92%
same,Population Pyknosed Nuclei (%),[12],8%
same,Population Tubulin-Different-Phenotype (%),[12],17%
same,Total Cell Count,[12],491
